Reference: ChEMBL document CHEMBL2424625, “Synthesis and structure-activity relationships of novel indazolyl glucocorticoid receptor partial agonists” (Bioorg Med Chem Lett, 2013)
The source made the active and inactive calls. The calls are words filed in the database; no cut-off is given here.

Legend:
[1] = biological target: T1, Glucocorticoid receptor (Homo sapiens) (UniProt P04150); assay: Transrepression activity at glucocorticoid receptor in human A549 cells assessed as inhibition of IL1beta-stimulated NFkappaB-dependent E-selectin transcription by luciferase reporter gene assay relative to dexamethasone; type: cell-based
T1 sequence (whole entry): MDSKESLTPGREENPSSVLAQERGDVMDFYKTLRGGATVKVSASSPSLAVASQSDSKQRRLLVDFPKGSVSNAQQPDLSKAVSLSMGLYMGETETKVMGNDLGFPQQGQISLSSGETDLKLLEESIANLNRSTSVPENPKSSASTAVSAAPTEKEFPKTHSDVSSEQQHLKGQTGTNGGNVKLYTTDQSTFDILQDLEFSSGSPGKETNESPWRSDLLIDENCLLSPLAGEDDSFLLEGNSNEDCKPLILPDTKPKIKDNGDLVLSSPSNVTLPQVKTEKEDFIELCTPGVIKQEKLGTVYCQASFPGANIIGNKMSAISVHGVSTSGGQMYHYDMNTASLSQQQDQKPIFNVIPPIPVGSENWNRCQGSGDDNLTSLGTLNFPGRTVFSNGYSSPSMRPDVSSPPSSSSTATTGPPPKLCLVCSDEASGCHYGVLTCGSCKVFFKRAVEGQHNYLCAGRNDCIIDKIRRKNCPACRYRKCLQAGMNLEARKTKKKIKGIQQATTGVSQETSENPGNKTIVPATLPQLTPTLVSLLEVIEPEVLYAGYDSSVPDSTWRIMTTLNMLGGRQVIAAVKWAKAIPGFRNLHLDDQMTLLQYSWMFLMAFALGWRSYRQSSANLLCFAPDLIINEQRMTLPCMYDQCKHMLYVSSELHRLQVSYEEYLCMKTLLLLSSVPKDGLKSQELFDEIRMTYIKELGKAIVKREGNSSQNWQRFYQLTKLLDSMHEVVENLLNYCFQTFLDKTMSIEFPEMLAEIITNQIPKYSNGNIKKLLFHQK
In short: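 In A549 lung epithelial cells, NFkB activity was induced with IL-1β (0.5 ng/ml). Inhibition was quantitated as decreased luciferase activity. […] Values are means of two or more experiments in triplicate.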

Glucocorticoid receptor [2] = biological target: T2, Glucocorticoid receptor (Homo sapiens, UniProt P04150); assay: Binding affinity to glucocorticoid receptor (unknown origin) by fluorescence assay
T2 sequence (P04150 whole entry): T1 sequence (whole entry)

Glucocorticoid receptor [3] = biological target: T2, Glucocorticoid receptor; assay: Transrepression activity at glucocorticoid receptor in human A549 cells assessed as inhibition of IL1beta-stimulated NFkappaB-dependent E-selectin transcription by luciferase reporter gene assay; type: cell-based
Glucocorticoid receptor [4] = biological target: T2, Glucocorticoid receptor; assay: Transactivation activity at glucocorticoid receptor ligand binding domain (unknown origin) expressed in human Hela cells co-expressing GAL4 DNA binding domain assessed as NP-1-stimulated GRE activation by luciferase reporter gene assay; type: cell-based
[5] = biological target: T1, Glucocorticoid receptor (Homo sapiens); assay: Transrepression activity at glucocorticoid receptor in human A549 cells assessed as inhibition of PMA-stimulated AP1 response element by luciferase reporter gene assay relative to dexamethasone; type: cell-based
In short: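 Transrepression of AP-1 was run in A549 lung epithelial cells. […] Values are means of two or more experiments in triplicate.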

Glucocorticoid receptor [6] = biological target: T2, Glucocorticoid receptor; assay: Transrepression activity at glucocorticoid receptor in human A549 cells assessed as inhibition of PMA-stimulated AP1 response element by luciferase reporter gene assay; type: cell-based
[7] = biological target: T1, Glucocorticoid receptor (Homo sapiens); assay: Transactivation activity at glucocorticoid receptor ligand binding domain (unknown origin) expressed in human Hela cells co-expressing GAL4 DNA binding domain assessed as NP-1-stimulated GRE activation by luciferase reporter gene assay relative to dexamethasone; type: cell-based
In short: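 HeLa line (NP-1) stably transfected with a GR-LBD chimera cloned into a GAL4 luciferase reporter was run in agonist mode. Direct GR-LBD activation was read as increased luciferase activity. […] Values are means of two or more experiments in triplicate.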

[8] = biological target: T1, Glucocorticoid receptor (Homo sapiens); assay: Partial agonist activity at glucocorticoid receptor (unknown origin) by fluorescence assay

SMILES | Efficacy [1] [%] | Ki (Glucocorticoid receptor [2]) [µM] | EC50 (Glucocorticoid receptor [3]) [µM] | EC50 (Glucocorticoid receptor [4]) [µM] | Efficacy [5] [%] | EC50 (Glucocorticoid receptor [6]) [µM] | Efficacy [7] [%] | Activity [8]
CC(C)(C)CC(=O)NCC(C)(C)[C@@H](c1ccccc1)c1ccc2c(cnn2-c2ccc(F)cc2)c1 | 46 | 0.0019 | 0.138 | > 10 | 62 | 0.215 |  | 
CC(C)(CNC(=O)C(F)(F)F)[C@@H](c1ccccc1)c1ccc2c(cnn2-c2ccc(F)cc2)c1 | 39 | 0.00174 | 0.124 | > 10 | 44 | 0.725 |  | 
CC(CNC(=O)CC(F)(F)F)[C@@H](c1ccccc1)c1ccc2c(cnn2-c2ccc(F)cc2)c1 (single isomer, unassigned) [listing 2 of 2 here] |  |  |  |  | 84 |  | 52 | 
CC(C)C[C@@H](c1ccc2c(cnn2-c2ccc(F)cc2)c1)C(C)(C)CNC(=O)NCC(F)(F)F | 85 | 0.00142 | 0.087 | 0.501 | 86 | 0.118 | 58 | 
CC(C)(CNC(=O)NCC(F)(F)F)[C@@H](c1ccccc1)c1ccc2c(cnn2-c2ccc(F)cc2)c1 | 55 | 0.0102 | 0.393 | > 10 | 66 | 0.252 |  | 
CC(=O)NCC(C)(C)[C@@H](c1ccccc1)c1ccc2c(cnn2-c2ccc(F)cc2)c1 | 58 | 0.0024 | 1.15 |  |  | > 5 |  | 
CC(C)(CNC(=O)Cc1ccccc1)[C@@H](c1ccccc1)c1ccc2c(cnn2-c2ccc(F)cc2)c1 |  |  |  | 0.977 | 33 | 2.52 | 100 | 
CCCS(=O)(=O)NCC(C)(C)[C@@H](c1ccccc1)c1ccc2c(cnn2-c2ccc(F)cc2)c1 | 63 | 0.00151 | 0.086 | > 10 | 66 | 0.143 |  | 
CC(CNC(=O)CC(F)(F)F)[C@@H](c1ccccc1)c1ccc2c(cnn2-c2ccc(F)cc2)c1 (stereo in doubt; 3i) [listing 2 of 2 here] |  |  |  |  | 88 |  | 102 | 

Continued, values first:

Efficacy [1] [%] | Ki (Glucocorticoid receptor [2]) [µM] | EC50 (Glucocorticoid receptor [3]) [µM] | EC50 (Glucocorticoid receptor [4]) [µM] | Efficacy [5] [%] | EC50 (Glucocorticoid receptor [6]) [µM] | Efficacy [7] [%] | Activity [8] | SMILES
96 | 0.0013 | 0.038 | 0.262 | 101 | 0.061 | 81 |  | CC(C)C[C@@H](c1ccc2c(cnn2-c2ccc(F)cc2)c1)C(C)(C)CNC(=O)CC(F)(F)F
105 | 0.00134 | 0.00066 | 0.026 | 97 | 0.0052 | 112 |  | CC(CNS(=O)(=O)CC(F)(F)F)[C@@H](c1ccccc1)c1ccc2c(cnn2-c2ccc(F)cc2)c1 (stereo partly drawn)
 | 0.0023 |  | 0.374 |  | 0.052 |  |  | CC(CNC(=O)CC(F)(F)F)[C@@H](c1ccccc1)c1ccc2c(cnn2-c2ccc(F)cc2)c1 (single isomer, unassigned) [listing 1 of 2 here]
97 | 0.00053 | 0.0191 | 0.148 | 86 | 0.0205 | 32 |  | CC(C)(CNS(C)(=O)=O)[C@@H](c1ccccc1)c1ccc2c(cnn2-c2ccc(F)cc2)c1
100 | 0.00087 | 0.0018 | 0.0128 | 96 | 0.0043 | 111 |  | CCS(=O)(=O)NCC(C)[C@@H](c1ccccc1)c1ccc2c(cnn2-c2ccc(F)cc2)c1 (stereo partly drawn)
 | 0.0024 |  | 0.0207 |  | 0.0075 |  |  | CC(CNC(=O)CC(F)(F)F)[C@@H](c1ccccc1)c1ccc2c(cnn2-c2ccc(F)cc2)c1 (stereo in doubt; 3i) [listing 1 of 2 here]
87 | 0.00072 | 0.0156 | 0.214 | 84 | 0.0288 | 19 |  | CCS(=O)(=O)NCC(C)(C)[C@@H](c1ccccc1)c1ccc2c(cnn2-c2ccc(F)cc2)c1
82 | 0.00115 | 0.0293 | 0.261 | 76 | 0.0268 | 19 |  | CC(C)(CNS(=O)(=O)C1CC1)[C@@H](c1ccccc1)c1ccc2c(cnn2-c2ccc(F)cc2)c1
105 | 0.00093 | 0.0014 | 0.024 | 100 | 0.0084 | 101 |  | CC(CNS(C)(=O)=O)[C@@H](c1ccccc1)c1ccc2c(cnn2-c2ccc(F)cc2)c1 (stereo partly drawn)
94 | 0.0036 | 0.0113 | 0.126 | 100 | 0.025 | 86 |  | CC(C)C[C@@H](c1ccc2c(cnn2-c2ccc(F)cc2)c1)C(C)(C)CNC(=O)NC(C)(C)C
80 | 0.002 | 0.023 | 0.394 | 100 | 0.078 | 25 | Active | CC(C)(C)C(=O)NCC(C)(C)[C@@H](c1ccccc1)c1ccc2c(cnn2-c2ccc(F)cc2)c1
